Laboratory results taken from ChEMBL document CHEMBL1152560, “Substituted 2-arylbenzothiazoles as kinase inhibitors: hit-to-lead optimization” (Bioorg Med Chem, 2009).

Legend:
[1] = target: T1, Ephrin type-B receptor 2 (Homo sapiens) (UniProt P29323); test: Residual activity of EPHB2 at 0.1 uM by microplate scintillation counting
T1 sequence (whole entry): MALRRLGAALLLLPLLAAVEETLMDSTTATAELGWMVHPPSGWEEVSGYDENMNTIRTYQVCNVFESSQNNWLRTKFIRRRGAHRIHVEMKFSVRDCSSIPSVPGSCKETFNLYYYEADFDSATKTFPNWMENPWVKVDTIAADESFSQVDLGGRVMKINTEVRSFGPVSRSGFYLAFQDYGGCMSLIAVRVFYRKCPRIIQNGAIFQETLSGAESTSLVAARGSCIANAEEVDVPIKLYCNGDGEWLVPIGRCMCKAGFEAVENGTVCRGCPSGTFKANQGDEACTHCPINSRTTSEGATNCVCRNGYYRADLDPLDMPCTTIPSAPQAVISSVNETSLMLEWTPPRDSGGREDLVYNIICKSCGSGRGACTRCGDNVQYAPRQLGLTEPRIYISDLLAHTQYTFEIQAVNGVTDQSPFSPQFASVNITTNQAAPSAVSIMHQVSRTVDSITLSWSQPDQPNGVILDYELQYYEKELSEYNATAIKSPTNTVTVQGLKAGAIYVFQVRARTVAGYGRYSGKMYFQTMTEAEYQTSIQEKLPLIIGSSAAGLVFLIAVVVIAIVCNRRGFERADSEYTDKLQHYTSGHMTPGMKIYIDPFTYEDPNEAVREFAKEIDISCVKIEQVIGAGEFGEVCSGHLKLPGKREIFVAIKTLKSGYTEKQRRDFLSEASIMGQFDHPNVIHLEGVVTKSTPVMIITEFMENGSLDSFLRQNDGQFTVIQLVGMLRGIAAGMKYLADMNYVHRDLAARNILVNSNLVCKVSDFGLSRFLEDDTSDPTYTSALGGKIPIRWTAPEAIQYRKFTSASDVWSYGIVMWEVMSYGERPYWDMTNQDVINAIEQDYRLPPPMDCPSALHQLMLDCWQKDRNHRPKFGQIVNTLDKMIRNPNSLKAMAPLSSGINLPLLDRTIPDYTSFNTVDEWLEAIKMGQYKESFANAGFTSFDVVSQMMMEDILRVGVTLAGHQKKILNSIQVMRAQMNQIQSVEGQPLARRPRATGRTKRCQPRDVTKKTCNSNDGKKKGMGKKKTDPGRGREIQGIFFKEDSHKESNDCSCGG

[2] = target: Casein kinase II subunit alpha (Homo sapiens) (UniProt P68400); test: Residual activity of CK2alpha1 at 1 uM by microplate scintillation counting
Casein kinase II subunit alpha (Homo sapiens), sequence (P68400 whole entry, looked up): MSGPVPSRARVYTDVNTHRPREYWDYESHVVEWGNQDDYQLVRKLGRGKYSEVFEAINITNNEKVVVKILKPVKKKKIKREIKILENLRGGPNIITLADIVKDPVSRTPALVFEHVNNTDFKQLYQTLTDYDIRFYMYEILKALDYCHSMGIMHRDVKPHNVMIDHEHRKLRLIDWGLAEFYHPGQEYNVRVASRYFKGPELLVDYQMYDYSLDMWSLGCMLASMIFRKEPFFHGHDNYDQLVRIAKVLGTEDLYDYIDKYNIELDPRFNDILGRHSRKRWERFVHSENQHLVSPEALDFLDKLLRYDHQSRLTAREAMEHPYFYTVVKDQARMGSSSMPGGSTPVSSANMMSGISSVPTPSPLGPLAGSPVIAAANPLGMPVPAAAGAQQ

[3] = target: Activated CDC42 kinase 1 (Homo sapiens) (UniProt Q07912); test: Residual activity of ACK1 at 1 uM by microplate scintillation counting
Activated CDC42 kinase 1 (Homo sapiens), sequence (Q07912 whole entry, looked up): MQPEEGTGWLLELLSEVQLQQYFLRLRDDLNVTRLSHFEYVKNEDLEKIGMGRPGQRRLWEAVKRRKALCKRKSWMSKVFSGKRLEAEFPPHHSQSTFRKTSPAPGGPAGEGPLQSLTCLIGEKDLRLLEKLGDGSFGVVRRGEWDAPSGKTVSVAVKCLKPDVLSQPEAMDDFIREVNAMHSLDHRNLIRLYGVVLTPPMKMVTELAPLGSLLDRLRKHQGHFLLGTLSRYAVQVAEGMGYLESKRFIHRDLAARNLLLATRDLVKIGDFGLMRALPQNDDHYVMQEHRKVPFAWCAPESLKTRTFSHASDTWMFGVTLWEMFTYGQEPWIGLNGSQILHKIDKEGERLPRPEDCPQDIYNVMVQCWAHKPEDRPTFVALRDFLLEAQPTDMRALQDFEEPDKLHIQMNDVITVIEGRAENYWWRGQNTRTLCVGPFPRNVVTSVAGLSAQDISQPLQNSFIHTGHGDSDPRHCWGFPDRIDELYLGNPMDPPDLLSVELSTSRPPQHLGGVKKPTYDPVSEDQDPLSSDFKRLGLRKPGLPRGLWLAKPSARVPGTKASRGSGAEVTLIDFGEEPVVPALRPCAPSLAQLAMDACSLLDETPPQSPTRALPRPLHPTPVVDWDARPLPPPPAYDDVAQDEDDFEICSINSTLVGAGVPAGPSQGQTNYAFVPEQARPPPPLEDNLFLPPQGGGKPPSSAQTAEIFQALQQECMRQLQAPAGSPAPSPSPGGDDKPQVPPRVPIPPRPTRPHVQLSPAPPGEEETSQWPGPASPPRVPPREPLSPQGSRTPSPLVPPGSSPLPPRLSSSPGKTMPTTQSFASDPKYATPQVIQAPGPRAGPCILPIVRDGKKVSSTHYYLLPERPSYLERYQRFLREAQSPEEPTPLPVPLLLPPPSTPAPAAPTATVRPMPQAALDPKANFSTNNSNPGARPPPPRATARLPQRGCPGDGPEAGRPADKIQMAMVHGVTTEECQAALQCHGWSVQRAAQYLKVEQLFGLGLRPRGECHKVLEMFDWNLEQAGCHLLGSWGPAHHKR

[4] = target: Vascular endothelial growth factor receptor 3 (Homo sapiens, UniProt P35916); test: Inhibition of VEGFR3 by microplate scintillation counting
Vascular endothelial growth factor receptor 3, sequence (P35916 whole entry): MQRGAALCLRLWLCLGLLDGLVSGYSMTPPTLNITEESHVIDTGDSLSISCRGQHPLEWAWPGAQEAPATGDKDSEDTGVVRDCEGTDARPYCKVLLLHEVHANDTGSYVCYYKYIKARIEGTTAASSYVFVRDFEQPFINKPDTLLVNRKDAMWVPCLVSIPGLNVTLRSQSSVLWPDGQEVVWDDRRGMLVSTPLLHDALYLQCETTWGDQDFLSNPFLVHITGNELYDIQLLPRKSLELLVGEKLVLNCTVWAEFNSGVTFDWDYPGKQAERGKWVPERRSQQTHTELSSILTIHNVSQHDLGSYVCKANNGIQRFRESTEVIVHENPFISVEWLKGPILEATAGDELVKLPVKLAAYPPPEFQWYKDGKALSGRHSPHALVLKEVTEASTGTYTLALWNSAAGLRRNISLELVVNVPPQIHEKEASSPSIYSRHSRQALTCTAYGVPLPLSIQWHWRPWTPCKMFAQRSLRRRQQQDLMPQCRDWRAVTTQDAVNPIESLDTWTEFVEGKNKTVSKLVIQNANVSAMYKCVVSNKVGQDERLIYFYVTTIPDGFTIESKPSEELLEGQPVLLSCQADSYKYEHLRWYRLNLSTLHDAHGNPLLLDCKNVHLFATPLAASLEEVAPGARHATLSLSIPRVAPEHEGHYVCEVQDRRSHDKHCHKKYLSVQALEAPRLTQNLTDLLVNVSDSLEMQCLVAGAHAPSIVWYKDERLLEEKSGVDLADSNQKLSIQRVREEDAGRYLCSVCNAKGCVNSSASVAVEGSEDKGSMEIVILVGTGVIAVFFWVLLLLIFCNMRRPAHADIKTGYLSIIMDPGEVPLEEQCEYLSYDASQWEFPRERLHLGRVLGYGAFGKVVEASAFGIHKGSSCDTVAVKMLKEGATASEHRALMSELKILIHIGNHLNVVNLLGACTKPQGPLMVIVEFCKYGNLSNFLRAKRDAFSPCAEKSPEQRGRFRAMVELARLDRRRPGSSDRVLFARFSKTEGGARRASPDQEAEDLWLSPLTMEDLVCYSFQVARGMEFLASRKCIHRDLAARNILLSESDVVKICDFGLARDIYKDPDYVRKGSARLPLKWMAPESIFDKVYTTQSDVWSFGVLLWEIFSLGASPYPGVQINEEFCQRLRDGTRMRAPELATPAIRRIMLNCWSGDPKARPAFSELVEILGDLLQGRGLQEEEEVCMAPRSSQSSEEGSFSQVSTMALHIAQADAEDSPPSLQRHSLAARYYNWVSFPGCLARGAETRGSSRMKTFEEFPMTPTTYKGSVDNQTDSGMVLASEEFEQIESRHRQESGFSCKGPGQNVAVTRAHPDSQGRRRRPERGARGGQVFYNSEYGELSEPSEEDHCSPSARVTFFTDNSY
Outline: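 Radiometric FlashPlate assay using recombinant kinase (10–200 ng/well) with poly(Glu,Tyr)4:1 substrate. Buffer: 60 mM HEPES-NaOH pH 7.5, 3 mM MgCl2, 3 mM MnCl2, 3 µM orthovanadate, 1.2 mM DTT, PEG 20000, 1 µM [γ-33P]-ATP. Run 80 min at 30 °C, stopped with H3PO4, and 33P incorporation counted.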

[5] = target: Mitogen-activated protein kinase 9 (Homo sapiens) (UniProt P45984); test: Residual activity of JNK2 at 1 uM by microplate scintillation counting
Mitogen-activated protein kinase 9 (Homo sapiens), sequence (P45984 whole entry, looked up): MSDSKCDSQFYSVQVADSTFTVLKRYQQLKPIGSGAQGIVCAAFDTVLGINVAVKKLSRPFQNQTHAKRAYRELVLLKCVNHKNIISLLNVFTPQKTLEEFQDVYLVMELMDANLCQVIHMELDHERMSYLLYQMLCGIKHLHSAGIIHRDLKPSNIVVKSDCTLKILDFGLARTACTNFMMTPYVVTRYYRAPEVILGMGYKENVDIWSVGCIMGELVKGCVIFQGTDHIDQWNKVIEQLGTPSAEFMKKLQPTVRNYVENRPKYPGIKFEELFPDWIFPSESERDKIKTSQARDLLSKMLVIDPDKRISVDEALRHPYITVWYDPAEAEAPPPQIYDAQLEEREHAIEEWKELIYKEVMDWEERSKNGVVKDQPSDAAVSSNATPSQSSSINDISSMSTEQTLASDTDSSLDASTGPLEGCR

[6] = target: T2, Serine/threonine-protein kinase D3 (Homo sapiens) (UniProt O94806); test: Residual activity of PKCnu at 0.1 uM by microplate scintillation counting
T2 sequence (whole entry): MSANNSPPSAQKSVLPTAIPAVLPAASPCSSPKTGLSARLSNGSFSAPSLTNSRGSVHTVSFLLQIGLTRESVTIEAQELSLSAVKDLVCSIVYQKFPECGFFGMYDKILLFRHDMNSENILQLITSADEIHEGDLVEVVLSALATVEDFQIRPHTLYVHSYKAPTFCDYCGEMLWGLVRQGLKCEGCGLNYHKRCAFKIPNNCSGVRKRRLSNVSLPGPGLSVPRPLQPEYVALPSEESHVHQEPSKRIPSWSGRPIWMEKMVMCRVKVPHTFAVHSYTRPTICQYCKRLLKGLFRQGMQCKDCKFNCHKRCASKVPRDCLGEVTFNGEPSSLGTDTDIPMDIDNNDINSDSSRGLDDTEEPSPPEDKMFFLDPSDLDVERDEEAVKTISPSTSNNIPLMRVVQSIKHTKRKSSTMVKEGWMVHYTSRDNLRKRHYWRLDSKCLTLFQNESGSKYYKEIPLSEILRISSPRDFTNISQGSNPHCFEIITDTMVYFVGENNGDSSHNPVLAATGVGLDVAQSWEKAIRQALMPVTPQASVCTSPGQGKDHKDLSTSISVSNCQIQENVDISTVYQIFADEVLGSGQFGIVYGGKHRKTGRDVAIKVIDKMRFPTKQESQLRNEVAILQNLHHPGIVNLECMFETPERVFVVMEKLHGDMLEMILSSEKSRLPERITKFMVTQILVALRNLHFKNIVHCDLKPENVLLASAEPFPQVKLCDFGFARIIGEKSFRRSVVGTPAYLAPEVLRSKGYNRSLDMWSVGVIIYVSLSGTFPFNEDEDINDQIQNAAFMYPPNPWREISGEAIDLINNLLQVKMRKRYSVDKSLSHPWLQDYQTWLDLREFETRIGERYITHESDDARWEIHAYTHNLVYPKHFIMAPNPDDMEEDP

[7] = target: Cyclin-dependent kinase 2/cyclin A (Homo sapiens) (UniProt P24941+P20248+P78396); test: Residual activity of CDK2/Cyclin A at 0.1 uM by microplate scintillation counting; format: protein-complex assay

residual activity [1] [%] | residual activity [2] [%] | residual activity [3] [%] | IC50 [4] [nM] | residual activity [5] [%] | residual activity [6] [%] | residual activity [7] [%] | SMILES
97 | 94 | 106 | 140 | 90 | 93 | 96 | COc1cc2c(Oc3ccc(-c4nc5ccccc5s4)cc3)ncnc2cc1OCCCN1CCCC1
99 | 90 | 76 | 121 | 121 | 86 | 94 | COc1cc2c(Oc3ccc(-c4nc5ccccc5s4)cc3)ncnc2cc1OCCCN1CCN(C)CC1
98 | 108 | 90 | 190 | 119 | 102 | 100 | COc1cc2c(Oc3ccc(-c4nc5ccccc5s4)cc3F)ncnc2cc1OCCCN1CCN(C)CC1
